From ChEMBL document CHEMBL1122329, “Synthesis and antianxiety activity of (omega-piperazinylalkoxy)indan derivatives” (J Med Chem, 1983)

Key:
Mus musculus [1] = assay: Anti-morphine activity against morphine-induced Straub''s tail reaction in mice expressed as % inhibition at 25 mg/kg peroral administration; type: functional; conditions: route oral
Method in brief: (§1)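 Six mice per group received test compounds orally 1 h before morphine (20 mg/kg ip). Straub's tail reaction was scored as the index of morphine's CNS stimulant action.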

Mus musculus [2] = assay: Anti-fighting potency against foot shock induced fighting behavior in mice expressed as % inhibition at 25 mg/kg peroral administration; type: functional; conditions: route oral
Rattus norvegicus [3] = assay: Evaluated for neuroleptic-like property using open-field test in rats(increase in ambulation at 3 to 20 mg/kg) on peroral administration; value may range from 8.4 to 17.0; type: functional; conditions: dose mg/kg 3-20, route oral
[4] = Toxicity on peroral administration to mice; type: organism-based; conditions: mouse, in vivo, po
Method in brief: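 Oral dosing to mice, eight per group; LD50 calculated by Litchfield-Wilcoxon method.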

Mus musculus [5] = assay: Evaluated for hypothermic activity in mice at 30 mg/kg on peroral administration; type: functional; conditions: route oral
Method in brief: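 Six mice per group were dosed orally 1 h before testing. Rectal temperature was read with an electronic thermometer. Results are given as degrees of hypothermia (Δt °C) versus an untreated group.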

Mus musculus [6] = assay: Anti-morphine activity against the morphine-induced Straub''s tail reaction in mice expressed as % inhibition at 25 mg/kg peroral administration; type: functional; conditions: route oral; method in brief: as §1
Rattus norvegicus [7] = assay: Evaluated for neuroleptic-like property using anti-methamphetamine test in rats on peroral administration; type: functional; conditions: po
Method in brief: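 Groups of six rats were dosed orally, then given methamphetamine 5 mg/kg ip 1 h later. Stereotypy was scored 0–4: sleep/eyes closed 0, motionless/eyes open 1, moving around cage 2, sniffing 3, continuous licking or gnawing 4. ED50 was the dose halving mean score versus controls, with 95% confidence limits.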

Mus musculus [8] = assay: Cataleptogenic action in mice on peroral administration; type: functional; conditions: po
Method in brief: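 Six mice per group were dosed orally 1 h before testing. Forepaws were placed on a horizontal steel bar to force an abnormal posture. Holding the posture over 30 s counted as catalepsy. ED50 was the dose giving catalepsy in 50% of animals, with 95% confidence limits.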

[9] = Ratio of the muscle relaxant action to antifighting effect; type: functional
Method in brief: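 Muscle relaxation was measured by traction test in mice (eight per group), 1 h after oral dosing. Forepaws were placed on a horizontal wire bar 30 cm high. Failure to bring the hind feet onto the wire within 5 s counted as relaxation. This action was set in ratio with the antifighting effect.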

Mus musculus [10] = assay: Antifighting potency against the foot shock induced fighting behavior in mice on peroral administration; type: functional; conditions: po
Mus musculus [11] = assay: Anti-morphine activity against the morphine-induced Straub's tail reaction in mice on peroral administration; type: functional; conditions: po
Method in brief: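 Mice, six per group, dosed orally with test compound 1 h before morphine (20 mg/kg ip); Straub's tail reaction scored as index of morphine CNS stimulation.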

Mus musculus [12] = assay: Evaluated for muscle-relaxant action in mice on peroral administration; type: functional; conditions: po
Method in brief: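 Traction test: mice, eight per group, dosed orally; 1 h later forepaws placed on horizontal wire bar 30 cm high; failure to bring hind feet onto wire within 5 s counted as muscle relaxation.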

| SMILES | inhibition in vivo at 25 mg/kg (Mus musculus [1]) | inhibition in vivo at 25 mg/kg (Mus musculus [2]) | further results |
| --- | --- | --- | --- |
| c1ccc(C2CCc3ccc(OCCCN4CCN(c5ccccc5)CC4)cc32)cc1 (stereo unspecified) | 34% | 0% |  |
| Clc1cccc(N2CCN(CCCOc3ccc4c(c3)CCC4)CC2)c1 | 83% | 83% |  |
| O=[N+]([O-])c1ccc(N2CCN(CCCCOc3ccc4c(c3)CCC4)CC2)cc1 | 22% | 0% |  |
| Clc1cccc(N2CCN(CCCCOc3ccc4c(c3)CCC4)CC2)c1 | 0% | 37% |  |
| Cl.Cl.c1ccc(N2CCN(CCCOc3ccc4c(c3)CCC4)CC2)cc1 |  | 85% | ED50 (Rattus norvegicus [3]): 11.7 mg/kg; LD50 [4]: > 1500 mg/kg; Delta t (Mus musculus [5]): -2.3 °C; inhibition in vivo at 25 mg/kg (Mus musculus [6]): 89%; ED50 (Rattus norvegicus [7]): > 100 mg/kg; ED50 (Mus musculus [8]): > 100 mg/kg; Ratio [9]: 2.18 |
| c1ccc(N2CCN(CCOc3ccc4c(c3)CCC4)CC2)cc1 | 17% | 0% |  |
| Fc1ccc(N2CCN(CCCCOc3ccc4c(c3)CCC4)CC2)cc1 | 100% | 70% |  |
| Cl.Cl.O=[N+]([O-])c1ccccc1N1CCN(CCCCOc2ccc3c(c2)CCC3)CC1 | 54% | 42% | ED50 (Mus musculus [10]): 25.8 mg/kg; ED50 (Mus musculus [11]): 23 mg/kg |
| Clc1cc(Cl)cc(N2CCN(CCCCOc3ccc4c(c3)CCC4)CC2)c1 | 0% | 0% |  |
| Fc1cc2c(cc1OCCCN1CCN(c3cccc(C(F)(F)F)c3)CC1)CCC2 | 20% | 0% |  |
| Cl.Cl.FC(F)(F)c1cccc(N2CCN(CCCCOc3ccc4c(c3)CCC4)CC2)c1 | 100% | 8% | ED50 (Mus musculus [11]): 12.5 mg/kg |
| Oc1cc2c(cc1OCCCN1CCN(c3ccc(F)cc3)CC1)CCC2 | 0% | 25% |  |
| Oc1cc2c(cc1OCCCN1CCN(c3cccc(Cl)c3)CC1)CCC2 | 29% | 0% |  |
| Cl.Cl.Fc1ccc(N2CCN(CCCCOc3cc4c(cc3F)CCC4)CC2)cc1 | 90% | 83% | ED50 (Mus musculus [10]): 14.4 mg/kg; ED50 (Mus musculus [11]): 10.2 mg/kg |
| CNC1=Nc2ccc(Cl)cc2C(c2ccccc2)=[N+]([O-])C1 [CHLORDIAZEPOXIDE] |  |  | LD50 [4]: 700 mg/kg; Delta t (Mus musculus [5]): 0.2; ED50 (Rattus norvegicus [7]): > 30 mg/kg; ED50 (Mus musculus [8]): > 30 mg/kg; ED50 (Mus musculus [12]): 8 mg/kg |
| c1ccc(N2CCN(CCCCOc3ccc4c(c3)CCC4)CC2)cc1 | 50% | 75% |  |
| COc1ccccc1N1CCN(CCCOc2ccc3c(c2)CCC3)CC1 | 19% | 0% |  |
| CN1C(=O)CN=C(c2ccccc2)c2cc(Cl)ccc21 [DIAZEPAM] |  |  | Delta t (Mus musculus [5]): -0.1; ED50 (Mus musculus [10]): 1.6 mg/kg; ED50 (Rattus norvegicus [7]): > 30 mg/kg; ED50 (Mus musculus [11]): 1.2 mg/kg; ED50 (Mus musculus [8]): > 30 mg/kg; ED50 (Mus musculus [12]): 4.8 mg/kg |
| Cl.Cl.Cl.Fc1ccc(N2CCN(CCCOc3cc4c(cc3Cl)CCC4)CC2)cc1 | 100% | 83% | ED50 (Mus musculus [10]): 14.3 mg/kg; ED50 (Mus musculus [11]): 11.5 mg/kg |
| Cl.Cl.Cl.Clc1cc2c(cc1OCCCN1CCN(c3ccccc3)CC1)CCC2 | 82% | 58% | ED50 (Mus musculus [10]): 21 mg/kg; ED50 (Mus musculus [11]): 22 mg/kg |
| COc1ccc(N2CCN(CCCCOc3ccc4c(c3)CCC4)CC2)cc1 | 14% | 17% |  |
| FC(F)(F)c1cccc(N2CCN(CCCOc3ccc4c(c3)CCC4)CC2)c1 | 73% | 0% |  |
| Clc1ccc(N2CCN(CCCCOc3ccc4c(c3)CCC4)CC2)cc1 | 33% | 31% |  |
| c1ccc(N2CCN(CCCOc3cccc4c3CCC4)CC2)cc1 | 33% | 0% |  |
| Fc1cc2c(cc1OCCCN1CCN(c3cccc(Cl)c3)CC1)CCC2 | 92% | 92% |  |
| FC(F)(F)c1cccc(N2CCN(CCCCCOc3ccc4c(c3)CCC4)CC2)c1 | 66% | 33% |  |
| Fc1ccc(N2CCN(CCCCCOc3ccc4c(c3)CCC4)CC2)cc1 | 71% | 58% |  |
